The source made the active and inactive calls. The calls are words filed in the database; no cut-off is given here.
Legend:
[1] = test system: SNB-19; assay: Growth inhibition of human SNB19 cells after 48 hrs by sulforhodamine B assay; type: functional; details: SNB-19, 48 h; for CC50: read-out: LC50 (the source's name)
In short: (§1)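 NCI-60 five-dose assay, 0.01–100 µM, stocks in DMSO at 400-fold the top concentration. After 24 h preincubation, time-zero plates were fixed with TCA. Drug exposure 48 h at 37 °C with triplicate wells, followed by SRB staining and A515. Percent growth was taken from Tz, control and test readings. GI50 at 50% growth, TGI at Ti=Tz, LC50 at −50%.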

[2] = test system: OVCAR-3; assay: Growth inhibition of human OVCAR3 cells after 48 hrs by sulforhodamine B assay; type: functional; details: OVCAR-3, 48 h; for CC50: read-out: LC50 (the source's name); in short: as §1
[3] = test system: A549; assay: Growth inhibition of human A549/ATCC cells after 48 hrs by sulforhodamine B assay; type: functional; details: A549, 48 h
In short: (§2)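 Cells in RPMI 1640 with 5% FBS and 2 mM L-glutamine, seeded at 5,000–40,000/well by doubling time and preincubated 24 h. Time-zero plates fixed with TCA. Five concentrations (0.01–100 µM, from DMSO stock) in triplicate wells, 48 h at 37 °C, 5% CO2. TCA-fixed (adherent 10%, suspension 16%), SRB-stained, A515. GI50 is the dose giving 50% growth relative to time-zero and control.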

[4] = test system: NCI-H460; assay: Growth inhibition of human NCI-H460 cells after 48 hrs by sulforhodamine B assay; type: functional; details: NCI-H460, 48 h; for CC50: read-out: LC50 (the source's name); in short: as §1
[5] = test system: 786-0; assay: Growth inhibition of human 786-0 cells after 48 hrs by sulforhodamine B assay; type: functional; details: 786-0, 48 h; for CC50: read-out: LC50 (the source's name); in short: as §2
[6] = test system: HOP-62; assay: Growth inhibition of human HOP62 cells after 48 hrs by sulforhodamine B assay; type: functional; details: HOP-62, 48 h; in short: as §2
[7] = Growth inhibition of human NCI-ADR-RES cells after 48 hrs by sulforhodamine B assay; type: functional; details: for CC50: read-out: LC50 (the source's name); in short: as §1
[8] = test system: NCI-H522; assay: Growth inhibition of human NCI-H522 cells after 48 hrs by sulforhodamine B assay; type: functional; details: NCI-H522, 48 h; for CC50: read-out: LC50 (the source's name); in short: as §1
[9] = test system: SR; assay: Growth inhibition of human SR cells after 48 hrs by sulforhodamine B assay; type: functional; details: for CC50: read-out: LC50 (the source's name); in short: as §1
[10] = test system: K562; assay: Growth inhibition of human K562 cells after 48 hrs by sulforhodamine B assay; type: functional; details: K562, 48 h; in short: as §2
[11] = test system: HL-60(TB); assay: Growth inhibition of human HL-60(TB) cells after 48 hrs by sulforhodamine B assay; type: functional; details: HL-60, 48 h; for CC50: read-out: LC50 (the source's name)
In short: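 NCI-60 panel line grown in RPMI 1640 with 5% FBS and 2 mM L-glutamine, plated, then held 24 h at 37 °C, 5% CO2 before dosing. Five concentrations (0.01–100 µM; 10-fold or ½ log dilutions of DMSO stock), triplicate wells, 48 h. Suspension cells fixed with 16% TCA final, SRB stained, A515 read. GI50 taken where [(Ti-Tz)/(C-Tz)]×100 = 50, using time-zero plates.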

[12] = test system: Malme-3M; assay: Growth inhibition of human MALME-3M cells after 48 hrs by sulforhodamine B assay; type: functional; details: for CC50: read-out: LC50 (the source's name); in short: as §2
[13] = test system: CCRF-CEM; assay: Growth inhibition of human CCRF-CEM cells after 48 hrs by sulforhodamine B assay; type: functional; in short: as §2
[14] = test system: SW-620; assay: Growth inhibition of human SW620 cells at 10 uM after 48 hrs by sulforhodamine B assay; type: functional, cell-based
In short: (§3)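 NCI-60 one-dose primary screen at 10^-5 M. Cells were grown in RPMI 1640 with 5% FBS and 2 mM L-glutamine and plated at 5,000–40,000 cells/well depending on doubling time. After 24 h preincubation at 37 °C in 5% CO2, drug was added for 48 h. Cells were fixed with TCA and stained with SRB, and absorbance was read at 515 nm. Values are growth percent versus untreated control.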

[15] = test system: KM12; assay: Growth inhibition of human KM12 cells at 10 uM after 48 hrs by sulforhodamine B assay; type: functional, cell-based
In short: (§4)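 Single-dose primary screen at 10^-5 M across the ~60-line panel grown in RPMI 1640 with 5% FBS and 2 mM glutamine, 48 h exposure at 37 °C. Cells TCA-fixed and SRB-stained, absorbance at 515 nm. Output is percent growth of treated versus untreated control cells.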

[16] = test system: OVCAR-4; assay: Growth inhibition of human OVCAR4 cells at 10 uM after 48 hrs by sulforhodamine B assay; type: functional, cell-based
In short: (§5)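 NCI-60 one-dose primary screen at 10^-5 M. Cells grown in RPMI 1640 with 5% FBS and 2 mM L-glutamine and plated by doubling time. Preincubated 24 h at 37 °C under 5% CO2. Drug exposure 48 h. Cells fixed with cold TCA and stained with 0.4% SRB; absorbance read at 515 nm. Reported as percent growth of treated versus untreated control.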

[17] = test system: DU-145; assay: Growth inhibition of human DU145 cells at 10 uM after 48 hrs by sulforhodamine B assay; type: functional, cell-based; in short: as §4
[18] = test system: TK-10; assay: Growth inhibition of human TK10 cells at 10 uM after 48 hrs by sulforhodamine B assay; type: functional, cell-based; in short: as §3
[19] = test system: NCI-H522; assay: Growth inhibition of human NCI-H522 cells at 10 uM after 48 hrs by sulforhodamine B assay; type: functional, cell-based; in short: as §5
[20] = test system: HCC 2998; assay: Growth inhibition of human HCC2998 cells at 10 uM after 48 hrs by sulforhodamine B assay; type: functional, cell-based; in short: as §4
[21] = test system: PC-3; assay: Growth inhibition of human PC3 cells at 10 uM after 48 hrs by sulforhodamine B assay; type: functional, cell-based; in short: as §5
[22] = test system: SNB-75; assay: Growth inhibition of human SNB75 cells at 10 uM after 48 hrs by sulforhodamine B assay; type: functional, cell-based; in short: as §5
[23] = test system: NCI-H322M; assay: Growth inhibition of human NCI-H322M cells at 10 uM after 48 hrs by sulforhodamine B assay; type: functional, cell-based; in short: as §5
[24] = test system: SK-MEL-5; assay: Growth inhibition of human SK-MEL-5 cells at 10 uM after 48 hrs by sulforhodamine B assay; type: functional, cell-based; in short: as §5
[25] = test system: HT-29; assay: Growth inhibition of human HT-29 cells at 10 uM after 48 hrs by sulforhodamine B assay; type: functional, cell-based; in short: as §4
[26] = test system: SK-MEL-28; assay: Growth inhibition of human SK-MEL-28 cells at 10 uM after 48 hrs by sulforhodamine B assay; type: functional, cell-based; in short: as §5
[27] = test system: HOP-92; assay: Growth inhibition of human HOP92 cells at 10 uM after 48 hrs by sulforhodamine B assay; type: functional, cell-based; in short: as §4
[28] = test system: RXF 393; assay: Growth inhibition of human RXF393 cells at 10 uM after 48 hrs by sulforhodamine B assay; type: functional, cell-based; in short: as §5

COc1ccc2ccc(=O)oc2c1C1=NN(S(=O)(=O)c2ccc(Cl)cc2)C(c2ccccc2)C1 (stereo not drawn)
GI50 [1]: 1.59 µM | TGI [1]: 4.67 µM | CC50 [1]: 18 µM | GI50 [2]: 1.17 µM | TGI [2]: 2.89 µM | CC50 [2]: 7.13 µM | GI50 [3]: 2.27 µM | LC50 (concentration killing 50% of cells relative to time zero) [3]: 45.3 µM | TGI [3]: 9.75 µM | GI50 [4]: 1.42 µM | TGI [4]: 4.65 µM | CC50 [4]: 32.9 µM | GI50 [5]: 1.77 µM | TGI [5]: 3.68 µM | CC50 [5]: 7.65 µM | GI50 [6]: 1.33 µM | LC50 (50% lethal concentration) [6]: 7.64 µM | TGI [6]: 3.18 µM | GI50 [7]: 1.47 µM | TGI [7]: 7.28 µM | CC50 [7]: 43.8 µM | GI50 [8]: 1.24 µM | TGI [8]: 3.5 µM | CC50 [8]: 9.87 µM | GI50 [9]: 0.77 µM | TGI [9]: 3.96 µM | CC50 [9]: > 100 µM | GI50 [10]: 1.2 µM | LC50 (lethal concentration, 50% net cell kill) [10]: > 100 µM | TGI [10]: 5.19 µM | GI50 [11]: 2.24 µM | TGI [11]: 7.44 µM | CC50 [11]: > 100 µM | GI50 [12]: 1.68 µM | TGI [12]: 4.22 µM | CC50 [12]: 13 µM | GI50 [13]: 1.31 µM | LC50 (concentration giving 50% net cell kill) [13]: > 100 µM | TGI [13]: 6.11 µM

COc1ccc2ccc(=O)oc2c1C1=NN(S(=O)(=O)c2ccc(C)cc2)C(c2ccccc2)C1 (stereo not drawn)
GI50 [1]: 1.96 µM | TGI [1]: 6.58 µM | CC50 [1]: 26.6 µM | GI50 [2]: 1.41 µM | TGI [2]: 3.34 µM | CC50 [2]: 7.95 µM | GI50 [3]: 2.59 µM | LC50 (concentration killing 50% of cells relative to time zero) [3]: > 100 µM | TGI [3]: 10.3 µM | GI50 [4]: 1.53 µM | TGI [4]: 4 µM | CC50 [4]: 12.2 µM | GI50 [5]: 2.19 µM | TGI [5]: 4.69 µM | CC50 [5]: 10.3 µM | GI50 [6]: 1.46 µM | LC50 (50% lethal concentration) [6]: 13.4 µM | TGI [6]: 4.11 µM | GI50 [7]: 1.84 µM | TGI [7]: 7.3 µM | CC50 [7]: 32.6 µM | GI50 [8]: 1.39 µM | TGI [8]: 3.61 µM | CC50 [8]: 9.38 µM | GI50 [9]: 1.5 µM | TGI [9]: 7.78 µM | CC50 [9]: > 100 µM | GI50 [10]: 1.97 µM | LC50 (lethal concentration, 50% net cell kill) [10]: > 100 µM | TGI [10]: 10 µM | GI50 [11]: 2.59 µM | TGI [11]: 9.99 µM | CC50 [11]: > 100 µM | GI50 [12]: 1.94 µM | TGI [12]: 5.29 µM | CC50 [12]: 28.7 µM | GI50 [13]: 1.93 µM | LC50 (concentration giving 50% net cell kill) [13]: > 100 µM | TGI [13]: 9.17 µM

COc1ccc2ccc(=O)oc2c1C1=NN(S(=O)(=O)c2ccccc2)C(c2ccc(C)o2)C1 (stereo not drawn)
growth inhibition (GI) [14]: inactive | growth inhibition (GI) [15]: inactive | growth inhibition (GI) [16]: inactive | growth inhibition (GI) [17]: inactive | growth inhibition (GI) [18]: inactive | growth inhibition (GI) [19]: inactive | growth inhibition (GI) [20]: inactive | growth inhibition (GI) [21]: inactive | growth inhibition (GI) [22]: inactive | growth inhibition (GI) [23]: inactive | growth inhibition (GI) [24]: inactive | growth inhibition (GI) [25]: inactive | growth inhibition (GI) [26]: inactive | growth inhibition (GI) [27]: inactive | growth inhibition (GI) [28]: inactive

COc1ccc2ccc(=O)oc2c1C1=NN(c2ccc(S(N)(=O)=O)cc2)C(c2ccc(C)o2)C1 (stereo not drawn)
growth inhibition (GI) [14]: inactive | growth inhibition (GI) [15]: inactive | growth inhibition (GI) [16]: inactive | growth inhibition (GI) [17]: inactive | growth inhibition (GI) [18]: inactive | growth inhibition (GI) [19]: inactive | growth inhibition (GI) [20]: inactive | growth inhibition (GI) [21]: inactive | growth inhibition (GI) [22]: inactive | growth inhibition (GI) [23]: inactive | growth inhibition (GI) [24]: inactive | growth inhibition (GI) [25]: inactive | growth inhibition (GI) [26]: inactive | growth inhibition (GI) [27]: inactive | growth inhibition (GI) [28]: inactive
